Measured values collected from several papers.
Protocols differ between the studies behind these lines.
Target: Sodium-dependent serotonin transporter (SLC6A4, Homo sapiens, UniProt P31645)

COc1ccc(-n2nc(OCCCN3CCCCC3)ccc2=O)cc1  inhibition (ligand displacement; 1 µM): 43.6%
COc1cc(NC(C)=O)c(Cl)cc1C(=O)Nc1nccs1  inhibition (cell-free assay; 10 µM): -12.3%
CN(C)CCCN1c2ccccc2CCc2ccccc21  inhibition (transporter uptake; inhibitor; radiometric; COS-7; 4 nM): 19.6%
CCCNc1nc2ccccc2n1Cc1ccc(Cl)cc1  inhibition (ligand displacement; 10 µM): -8.27%
CCN(CC)c1ccc(C2Nc3ccc(C(=O)c4ccccc4)cc3NC3=C2C(=O)CC(C)(C)C3)cc1 (stereo not shown)  inhibition (ligand displacement; radioligand; 10 µM): 57%
N#Cc1cc(Cn2c(N3CCCC3)nc3ccccc32)ccc1F  inhibition (ligand displacement; 10 µM): -16.9%
CN1CCN(CCCOc2ccc(=O)n(-c3ccc(Cl)c(Cl)c3)n2)CC1  inhibition (ligand displacement; 1 µM): 21.7%
O=C(c1ccc(Cl)cc1)N(Cc1ccccc1)C1CCCCC1  inhibition (cell-free assay; 10 µM): -7.1%
CCN(Cc1ccccc1C(F)(F)F)C(=O)C1CCN(S(=O)(=O)c2ccc3[nH]ncc3c2)CC1  inhibition (ligand displacement; radioligand; 10 µM): 2%
O=C1N=C(N2CCCCN2)S/C1=C\c1ccc(F)cc1O  inhibition (ligand displacement; radioligand; 10 µM): < 10%
